Laboratory results taken from ChEMBL document CHEMBL2034874, “5-acetyl-2-arylbenzimidazoles as antiviral agents. Part 4” (Eur J Med Chem, 2012).

How the values were obtained:
[1] = system: Yellow fever virus; experiment: Antiviral activity against Yellow fever virus 17D infected in BHK21 cells assessed as inhibition of virus-induced cytopathogenicity after 3 to 4 days by MTT assay; assay type: functional, cell-based; conditions: BHK-21
[2] = Cytotoxicity against african green monkey Vero 76 cells after 48 to 96 hrs by MTT assay; assay type: cell-based; conditions: chlorocebus sabaeus
[3] = Antiviral activity against BVDV1 NADL ATCC VR-534 infected in MDBK cells assessed as inhibition of virus-induced cytopathogenicity after 3 to 4 days by MTT assay; assay type: functional, cell-based, Bovine viral diarrhea virus 1-NADL; conditions: Bovine viral diarrhea virus isolates and strains, ATCC VR-534, MDBK
Summary of the method: (§1)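 BHK (5×10^4/well) or MDBK (3×10^4/well) cells grown to confluent monolayers overnight, infected at m.o.i. 0.01 in maintenance MEM-Earl with 0.5% inactivated FBS. Serially diluted compounds added after 1 h. Viability read by MTT after 3–4 days at 37 °C. Values are expressed as % of untreated controls, and EC50 is derived by linear regression. Duplicate samples.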

[4] = Cytotoxicity against MDBK cells after 48 to 96 hrs by MTT assay; assay type: cell-based, Bos taurus; conditions: cattle
Summary of the method: (§2)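 Mock-infected MDBK (6×10^5 cells/mL, MEM-E with 10% horse serum) or BHK (1×10^6 cells/mL, MEM-E with 10% FBS) cells incubated with serial compound dilutions at 37 °C and 5% CO2. Viability measured by MTT after 48–96 h. CC50 by linear regression against untreated controls.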

[5] = system: Vesicular stomatitis Indiana virus; experiment: Antiviral activity against Vesicular stomatitis virus indiana ATCC VR-1540 infected in african green monkey Vero-76 cells assessed as reduction in viral plaque after 2 days by crystal violet staining; assay type: functional, organism-based; conditions: ATCC VR-1540, Vero 76, 48 h
[6] = system: Human alphaherpesvirus 1; experiment: Antiviral activity against Herpes simplex virus type 1 KOS ATCC VR-1493 infected in african green monkey Vero-76 cells assessed as reduction in viral plaque after 3 days by crystal violet staining; assay type: functional, organism-based; conditions: Human alphaherpesvirus 1, KOS ATCC VR1493, Vero 76, 72 h
Summary of the method: (§3)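 Vero-76 monolayers (2×10^5 cells/well) infected for 2 h at 50–100 PFU/well. Unadsorbed virus removed. D-MEM with 1% inactivated FBS, 0.75% methylcellulose and serial compound dilutions added. Incubation at 37 °C for 3 days (CVB-5, HSV-1) or 5 days (RSV). Fixed and stained with 50% ethanol/0.8% crystal violet, then plaques counted. EC50 by linear regression versus untreated controls.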

[7] = system: Coxsackievirus B5; experiment: Antiviral activity against Coxsackie virus type B5 Ohio-1 ATCC VR-29 infected in african green monkey Vero-76 cells assessed as reduction in viral plaque after 3 days by crystal violet staining; assay type: functional, organism-based; conditions: Enterovirus B, Ohio-1 ATCC VR-29, Vero 76, 72 h; summary of the method: as §3
[8] = system: Human immunodeficiency virus 1; experiment: Antiviral activity against HIV1 3B infected in human MT4 cells assessed as inhibition of virus-induced cytopathogenicity after 4 days by MTT assay; assay type: functional, organism-based; conditions: Human immunodeficiency virus 1, 3B, MT4, 96 h
Summary of the method: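 MT-4 cells (1×10^4/well) in RPMI with serial compound dilutions, infected with HIV-1 IIIB at 100 CCID50 (m.o.i. 0.01). Viability measured by MTT after 4 days at 37 °C. EC50 for 50% protection from cytopathogenicity obtained by linear regression against untreated controls.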

[9] = Cytotoxicity against human MT4 cells after 96 hrs by MTT assay; assay type: cell-based
Summary of the method: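 Exponentially growing MT-4 cells seeded at 1×10^5 cells/mL in RPMI-1640 with 10% FBS and incubated with serial compound dilutions at 37 °C and 5% CO2. Viability measured by MTT after 96 h. CC50 by linear regression against untreated controls.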

[10] = system: Vaccinia virus; experiment: Antiviral activity against Vaccinia virus Elstree-Lister ATCC VR-1549 infected in african green monkey Vero-76 cells assessed as reduction in viral plaque after 3 days by crystal violet staining; assay type: functional, organism-based; conditions: Orthopoxvirus vaccinia, Elstree-Lister ATCC VR-1549, Vero 76, 72 h
[11] = Cytotoxicity against BHK21 cells by MTT assay; assay type: cell-based, Mesocricetus auratus; conditions: hamster, BHK-21 cells; summary of the method: as §2
[12] = system: Mammalian orthoreovirus 1; experiment: Antiviral activity against Reovirus 1 3651 ATCC VR-214 infected in BHK21 cells assessed as inhibition of virus-induced cytopathogenicity after 3 to 4 days by MTT assay; assay type: functional, organism-based; conditions: Mammalian orthoreovirus 1, 3651 ATCC VR-214, BHK-21; summary of the method: as §1
[13] = system: Poliovirus 1; experiment: Antiviral activity against Polio virus type 1 strain sabin ATCC VR-1562 infected in african green monkey Vero-76 cells assessed as reduction in viral plaque after 2 days by crystal violet staining; assay type: functional, cell-based, Human poliovirus 1 strain Sabin; conditions: Enterovirus C, ATCC VR-1562, Vero 76, 48 h
[14] = Antiviral activity against Human respiratory syncytial virus A2 ATCC VR-1540 infected in african green monkey Vero-76 cells assessed as reduction in viral plaque after 5 days by crystal violet staining; assay type: functional, cell-based; conditions: ATCC VR-1540, Vero 76, 120 h; summary of the method: as §3

COc1ccc(-c2nc3cc(C(C)=O)ccc3[nH]2)c(OC)c1OC
> 100 µM: EC50 [1] | CC50 [2] | EC50 [3] | CC50 [4] | EC50 [5] | EC50 [6] | EC50 [7] | EC50 [8] | CC50 at 96 h [9] | EC50 [10] | CC50 [11] | EC50 [12] | EC50 [13] | EC50 [14]

COc1ccc(-c2nc3cc(C(C)O)ccc3[nH]2)cc1 (stereo not given)
≥ 100 µM: CC50 at 96 h [9]
> 100 µM: EC50 [1] | CC50 [2] | EC50 [3] | CC50 [4] | EC50 [5] | EC50 [6] | EC50 [7] | EC50 [8] | EC50 [10] | CC50 [11] | EC50 [12] | EC50 [13] | EC50 [14]

COc1ccc(-c2nc3cc(C(C)O)ccc3[nH]2)c(OC)c1 (stereo not given)
≥ 100 µM: CC50 at 96 h [9]
> 100 µM: EC50 [1] | CC50 [2] | EC50 [3] | CC50 [4] | EC50 [5] | EC50 [6] | EC50 [7] | EC50 [8] | EC50 [10] | CC50 [11] | EC50 [12] | EC50 [13] | EC50 [14]

COc1ccc(-c2nc3cc(C(C)O)ccc3[nH]2)c(OC)c1OC (stereo not given)
60 µM: CC50 [4] | CC50 [11]
> 100 µM: EC50 [6] | EC50 [7] | EC50 [10] | EC50 [12] | EC50 [13] | EC50 [14]
≥ 100 µM: CC50 [2]
> 79 µM: EC50 [8]
> 60 µM: EC50 [1] | EC50 [3]
79 µM: CC50 at 96 h [9]

COc1ccc(-c2nc3cc(/C(C)=N/O)ccc3[nH]2)c(OC)c1
≥ 100 µM: CC50 at 96 h [9]
43 µM: EC50 [7]
> 100 µM: EC50 [1] | CC50 [2] | CC50 [4] | EC50 [5] | EC50 [6] | EC50 [8] | EC50 [10] | CC50 [11] | EC50 [12] | EC50 [13] | EC50 [14]
17 µM: EC50 [3]

COc1ccc(-c2nc3cc(/C(C)=N/O)ccc3[nH]2)c(OC)c1OC
> 100 µM: EC50 [1] | CC50 [2] | EC50 [3] | CC50 [4] | EC50 [6] | EC50 [7] | EC50 [10] | CC50 [11] | EC50 [12] | EC50 [13]
51 µM: CC50 at 96 h [9]
> 51 µM: EC50 [8]

C/C(=N\NC(N)=S)c1ccc2[nH]c(-c3ccccc3)nc2c1
> 32 µM: EC50 [1] | EC50 [12]
32 µM: CC50 [4] | CC50 [11]
3.8 µM: EC50 [3]
> 100 µM: CC50 [2] | EC50 [5] | EC50 [7] | EC50 [8] | EC50 [13] | EC50 [14]
≥ 100 µM: CC50 at 96 h [9]

CC(=O)c1ccc2[nH]c(-c3ccoc3)nc2c1
> 100 µM: CC50 [2] | EC50 [5] | EC50 [6] | EC50 [7] | EC50 [8] | CC50 at 96 h [9] | EC50 [10] | EC50 [13]
≥ 100 µM: CC50 [4]
22 µM: EC50 [3]
98 µM: CC50 [11]
> 98 µM: EC50 [1]

CC(=O)c1ccc2[nH]c(C3CCCCC3)nc2c1
47 µM: EC50 [7]
> 100 µM: EC50 [1] | CC50 [2] | EC50 [3] | CC50 [4] | EC50 [5] | EC50 [6] | EC50 [8] | CC50 at 96 h [9] | EC50 [10] | CC50 [11] | EC50 [12] | EC50 [13]

COc1ccc(-c2nc3cc(/C(C)=N/NC(N)=S)ccc3n2C2CCCCC2)cc1
7 µM: EC50 [3]
39 µM: CC50 at 96 h [9]
> 40 µM: EC50 [5] | EC50 [6] | EC50 [7] | EC50 [10] | EC50 [13] | EC50 [14]
40 µM: CC50 [2]
> 39 µM: EC50 [8]
32 µM: CC50 [4]

C/C(=N\NC(N)=S)c1ccc2c(c1)nc(-c1ccoc1)n2C1CCCCC1
21 µM: CC50 at 96 h [9]
> 21 µM: EC50 [8]
> 100 µM: EC50 [1] | EC50 [3] | CC50 [4] | CC50 [11]
> 25 µM: EC50 [5] | EC50 [6] | EC50 [7] | EC50 [10] | EC50 [13]
25 µM: CC50 [2]

C/C(=N\NC(N)=S)c1ccc2c(c1)nc(-c1ccccn1)n2C1CCCCC1
> 20 µM: EC50 [5] | EC50 [6] | EC50 [7] | EC50 [10] | EC50 [13]
23 µM: CC50 at 96 h [9]
41 µM: CC50 [4]
> 23 µM: EC50 [8]
> 24 µM: EC50 [1]
26 µM: EC50 [3]
20 µM: CC50 [2]
24 µM: CC50 [11]

C/C(=N\NC(N)=S)c1ccc2[nH]c(C3CCCCC3)nc2c1
24 µM: CC50 [11]
> 24 µM: EC50 [1]
> 100 µM: CC50 [2] | CC50 [4] | EC50 [5] | EC50 [7] | EC50 [10] | EC50 [13] | EC50 [14]
> 48 µM: EC50 [8]
48 µM: CC50 at 96 h [9]
16 µM: EC50 [3]
